Source: PubChem BioAssay
GSTO1 counter: blocks human GSTO1 in RBBP9 counter-screen. recombinant GSTO1, activity-based probe fluorescence polarization. AID 1974. 300,000 tested, 1.1% active. inhibition, % at 5.96 µM;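 active means inhibition above the campaign mean inhibition plus 3 SD, cut at about 35% in these data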
Target sequence (P78417 whole entry, looked up): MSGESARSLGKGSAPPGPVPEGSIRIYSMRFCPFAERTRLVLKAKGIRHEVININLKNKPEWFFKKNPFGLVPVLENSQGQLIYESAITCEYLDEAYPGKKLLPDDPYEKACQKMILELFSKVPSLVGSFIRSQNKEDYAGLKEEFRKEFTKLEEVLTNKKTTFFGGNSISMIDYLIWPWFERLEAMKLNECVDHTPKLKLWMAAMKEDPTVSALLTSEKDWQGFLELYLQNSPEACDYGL
PAD4 inh: PAD4 (human) enzyme inhibition; Q9UM07; recombinant PAD4, RCA probe fluorescence polarization; inhibition, % at 6.36 µM; 330,000 tested, 0.41% active; AID 485272;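 active means percent inhibition above a cutoff equal to the mean of all tested compounds plus 3 SD, cut at about 15% in these data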
SIAE inh: inhibitors of human sialic acid acetylesterase SIAE; Q9HAT2; SIAE FP-Rh probe binding, fluorescence polarization; inhibition, % at 9.66 µM; 370,000 tested, 0.69% active; AID 1053197;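 active means inhibition above a cutoff: mean of compounds within the control limits plus 3 SD of those, cut at about 17% in these data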
Target sequence (Q9HAT2 whole entry, looked up): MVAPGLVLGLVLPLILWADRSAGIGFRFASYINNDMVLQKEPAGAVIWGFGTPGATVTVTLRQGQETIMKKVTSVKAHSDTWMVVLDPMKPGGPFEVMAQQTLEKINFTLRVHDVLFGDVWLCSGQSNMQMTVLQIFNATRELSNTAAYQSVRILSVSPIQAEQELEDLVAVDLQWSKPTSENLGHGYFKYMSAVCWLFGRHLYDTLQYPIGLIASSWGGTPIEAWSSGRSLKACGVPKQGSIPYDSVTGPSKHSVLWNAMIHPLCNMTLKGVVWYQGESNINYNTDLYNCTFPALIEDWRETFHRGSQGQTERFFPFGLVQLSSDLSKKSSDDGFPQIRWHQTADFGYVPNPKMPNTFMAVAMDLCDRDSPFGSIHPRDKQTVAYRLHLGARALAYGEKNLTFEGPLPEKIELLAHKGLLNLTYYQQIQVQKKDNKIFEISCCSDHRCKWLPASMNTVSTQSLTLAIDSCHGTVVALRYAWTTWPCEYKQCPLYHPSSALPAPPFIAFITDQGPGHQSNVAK
PRMT1 inh: PRMT1 (human) inhibition, primary screen | 370,000 tested, 1.3% active | recombinant PRMT1, activity-based probe fluorescence polarization | Q99873 | inhibition, % at 2.79 µM;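 active means inhibition above about 21% made by adding two undisclosed values, limit read from the data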
RBBP9 inh: human RBBP9 hydrolase inhibition; O75884; recombinant RBBP9, FP-Rh probe fluorescence polarization; inhibition, % at 7.94 µM; 220,000 tested, 0.2% active;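 active means inhibition above the campaign mean of all tested compounds plus 3 SD, cut at about 14% in these data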
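System: RBBP9 protein / Quantity: 2.5 µM RBBP9 dispensing solution, before mixing / Also added: Serine-hydrolase probe FP-Rh, 375 nM pre-mixing / Dosing: 7.94 µM single dose, 0.794% DMSO / Timing: enzyme-compound preincubation 30 min, then probe labeling 45 min, 25 °C / Signal: FP readout at 525/598 nm / Controls: DMSO-treated enzyme wells and wells lacking RBBP9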
PRMT1 inh conf: confirmation of human PRMT1 inhibitors; shares compounds with PRMT1 inh; recombinant His-PRMT1, activity-based probe fluorescence polarization; inhibition, % at 2.79 µM; 3,300 tested, 42% active; AID 687036;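 active means mean inhibition across replicates above the hit cutoff derived for the earlier primary screen, cut at about 22% in these data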
Of the large screens only hits and unclear results are named; the others gave an inactive call (follow-up assays come after a bar, where shown). Sampled rows, rich in hits. Any-hit rate of the full collection: about 2.7%.

Cc1ccc(S(=O)(=O)N2CCOCC2)cc1NC(=O)COc1ccc2c(C)cc(=O)oc2c1	none (no result: RBBP9 inh)
COc1ccc(C2C(C(=O)c3cccs3)=C(O)C(=O)N2c2cccc(C)n2)cc1 (stereo not drawn)	none
Cc1cc(C)n(-c2nc3ccccc3c(=O)n2OCC(C)C)n1	none (no result: RBBP9 inh)
CCOc1cc(C(c2c(O)nc(SC)[nH]c2=O)c2c(O)nc(SC)[nH]c2=O)ccc1O	PRMT1 inh 49 (no result: RBBP9 inh) | PRMT1 inh conf 41
Cc1ccc(OCC(=O)NC2=NCCS2)cc1	none
Cc1ccc(C2=N/C(=C\c3coc4ccccc4c3=O)C(=O)O2)cc1	PRMT1 inh 37.5 (no result: GSTO1 counter, PAD4 inh, RBBP9 inh) | PRMT1 inh conf inactive
CC(C)N1CCN(Cc2cn[nH]c2C2CCCCC2)CC1CCO (stereo not drawn)	none
O=[N+]([O-])c1cc2c(cc1/C=N/NS(=O)(=O)c1ccc(Br)cc1)OCO2	PRMT1 inh 34 | PRMT1 inh conf inactive
O=c1oc2cc(O)ccc2cc1-c1nc2ccccc2o1	PRMT1 inh 71 (no result: GSTO1 counter, PAD4 inh, RBBP9 inh) | PRMT1 inh conf 68
CC(/C=N/n1c(-c2ccncc2)n[nH]c1=S)=C\c1ccco1	PRMT1 inh 27 | PRMT1 inh conf inactive
CC1=CSC2=NC(=O)/C(=C\c3cccn3-c3ccccc3)C(=N)N12	none
O=C(c1ccc(Br)o1)N1CC=C(c2ccccc2)CC1	none (no result: GSTO1 counter, RBBP9 inh)
N#Cc1c(N)sc(=S)c2c1CCCCC2	PRMT1 inh 40 | PRMT1 inh conf 36
NC(=O)C1(N2CCCCC2)CCN(C2CC(=O)N(CCc3ccccc3)C2=O)CC1 (stereo not drawn)	PRMT1 inh 44 | PRMT1 inh conf inactive
O=[N+]([O-])c1cc(Cl)ccc1N1CCCC1	none
CCSS(=O)(=O)c1cccc2cccnc12	PRMT1 inh 93 | PRMT1 inh conf 98
COc1cc(C(=O)NCc2nnc(SCC(=O)Nc3nccs3)o2)cc(OC)c1OC	none
Cc1cc(C)c2c(N)c(S(=O)c3ccc(C(C)(C)C)cc3)sc2n1 (stereo not drawn)	PRMT1 inh 32.9 | PRMT1 inh conf inactive
C=C(C)CSc1nnc(-c2cccc(S(=O)(=O)N(C)C)c2)n1-c1cc(OC)ccc1OC	none
COc1ccc(-n2c(C)ccc2-c2ccccc2)cn1	PRMT1 inh 56 (no result: RBBP9 inh) | PRMT1 inh conf inactive
COc1ccc(CCNC(=O)c2cnccn2)cc1	none (no result: RBBP9 inh)
CC(=NNC(=S)N1CC2CCC(CC2)C1)c1cnccn1	PRMT1 inh 25 (no result: GSTO1 counter, PAD4 inh, RBBP9 inh) | PRMT1 inh conf inactive
CCOc1ccc(C(=S)N2CCCC2)cc1	none
COc1cccc(CNC(=O)COC(=O)/C(C#N)=C/c2ccc(N(C)C)cc2)c1	none (no result: GSTO1 counter, RBBP9 inh)
CCN(CC)c1ccc(NC(=O)c2cccc(C)c2)cc1S(=O)(=O)Nc1ccccc1OC	PRMT1 inh 34 | PRMT1 inh conf inactive
CC1(C)C(=O)Nc2ccccc2N1C(=O)COC(=O)CNS(=O)(=O)c1ccc(Br)cc1Cl	none (no result: GSTO1 counter, PAD4 inh, RBBP9 inh)
CCn1c(-c2ccc(C)cc2)nn(CC(=O)NCCc2ccccc2)c1=S	none
Cc1ccc(N(Cc2ccccc2)C(=O)c2ccc(C)c(S(=O)(=O)N3CCOCC3)c2)cc1	none (no result: GSTO1 counter, RBBP9 inh)
O=C1CSC(=Nc2ccc(O)cc2)N1c1ccc(O)cc1	none
CCN(CC)c1ccc(NC(=O)c2ccccc2)cc1S(=O)(=O)Nc1ccccc1OC	PRMT1 inh 27 | PRMT1 inh conf inactive
C=CCn1c(CSc2ccccc2[N+](=O)[O-])n[nH]c1=S	PRMT1 inh 25 (no result: RBBP9 inh) | PRMT1 inh conf inactive
O=C1c2ccccc2C(=O)N1SC1CCCCC1	PRMT1 inh 63 | PRMT1 inh conf 73
O=C(COC(=O)c1ccc(F)cc1)Nc1ccccc1N1CCOCC1	none
Cc1c(C(=O)N(C)CC(=O)Nc2cccc(F)c2)oc2c(Cl)cccc12	none (no result: RBBP9 inh)
CC(=O)C1=C(C)NC(SCC(=O)Nc2nccs2)=C(C#N)C1c1ccccc1Cl (stereo not drawn)	PRMT1 inh 26 | PRMT1 inh conf inactive
Cn1c(N)c(C#N)c2c(c1=S)CSC(C)(C)C2	none
Cc1cccc(NC(=O)c2ccc(S(=O)(=O)N3CCCC3)cc2)c1C	none (no result: RBBP9 inh)
CC(NC(=O)COC(=O)c1nc(Cl)ccc1Cl)c1ccccc1 (stereo not drawn)	none (no result: GSTO1 counter, RBBP9 inh)
Nc1nnnn1N=C1CCCCC1	none
O=C(COC(=O)COc1ccccc1)Nc1ncc([N+](=O)[O-])s1	PRMT1 inh 40 (no result: GSTO1 counter, RBBP9 inh) | PRMT1 inh conf inactive
CC(=O)c1ccc(NC(=O)Nc2sc(NS(=O)(=O)c3ccccc3)nc2C)cc1	none
CCN(CC(=O)NCc1cccs1)CC(=O)Nc1cccc(S(N)(=O)=O)c1	PRMT1 inh 44 (no result: GSTO1 counter, RBBP9 inh) | PRMT1 inh conf inactive
CC(=O)c1sc2nc(-c3cccs3)ccc2c1N	PRMT1 inh 73 | PRMT1 inh conf 29
O=C(OCCN1C(=O)c2cccc3c(N4CCOCC4)ccc(c23)C1=O)c1ccccc1Cl	PRMT1 inh 78 | PRMT1 inh conf 65
O=C1/C(=C/c2cccnc2)Sc2ccccc21	PRMT1 inh 46 | PRMT1 inh conf inactive
CC[C@]12c3[nH]c4cc(CCC(=O)N(C)C)ccc4c3CCN1C(=O)[C@@H](CC(=O)NCC13CC4CC(CC(C4)C1)C3)C[C@@H]2C(=O)N1CCN(C(=O)c2ccco2)CC1	none (no result: GSTO1 counter, RBBP9 inh)
O=C(O)CCC(=O)c1ccc2c(c1)OCCO2	none
O=C(CC1C(=O)OCC2CCCCN21)Nc1ccccc1C(F)(F)F (stereo not drawn)	PRMT1 inh 48 | PRMT1 inh conf inactive
O=C1C=CC(=Nc2ccc(F)cc2)O1	PRMT1 inh 50 (no result: GSTO1 counter, PAD4 inh, RBBP9 inh) | PRMT1 inh conf 79
O=C(NC1CCCCC1)c1ccc(-c2ccccc2)cc1	PRMT1 inh 42 (no result: RBBP9 inh) | PRMT1 inh conf inactive
O=C(O)c1ccc(C=NNC(=O)c2cc(-c3ccc(Cl)cc3)n[nH]2)cc1	none (no result: GSTO1 counter, PAD4 inh, RBBP9 inh)
CN(C)c1ccc(C2NCCS2)cc1 (stereo not drawn)	PRMT1 inh 35 | PRMT1 inh conf 34
COc1ccc(N/C=C2\CCOC2=O)cc1	none
Oc1c(CN2CCOCC2)cc(CN2CCOCC2)c(O)c1CN1CCOCC1	PRMT1 inh 72 (no result: GSTO1 counter, PAD4 inh, RBBP9 inh) | PRMT1 inh conf 77
COc1cc(Cl)c(C)cc1NC(=O)c1cc(S(=O)(=O)N(C)C)ccc1N1CCCC1	none
COc1ccc(CCNC(=O)C(=O)NCC2CCCO2)cc1 (stereo not drawn)	none
O=C(CCNC(=O)c1ccc(Br)cc1)NCCCN1CCOCC1	none (no result: GSTO1 counter, RBBP9 inh)
c1ccc(CNc2nc(NCC3CC3)nc3cc(-c4ccccc4)sc23)cc1	none (no result: GSTO1 counter, PAD4 inh, RBBP9 inh)
Cc1cccc(-n2nnc(C(=O)NCc3ccccn3)c2N)c1	none
CCNS(=O)(=O)c1ccc(CCC(=O)N2CCN(C(=O)OCC)CC2)cc1	none (no result: RBBP9 inh)
Cn1cccc1/C=C1\SC(=S)N(NC(=O)c2ccccc2O)C1=O	none
O=C(O)CC(Sc1n[nH]c(=S)s1)C(=O)O (stereo not drawn)	PRMT1 inh 27 | PRMT1 inh conf inactive
CCCOc1ccc(Cc2nn3c(=O)/c(=C/c4ccco4)sc3nc2=O)cc1	PRMT1 inh 33 | PRMT1 inh conf inactive
CCOC(=O)c1c(C)n(C)c2cc([N+](=O)[O-])c(O)c([N+](=O)[O-])c12	none
Cc1ccc(C2C(C(=O)c3cccs3)=C(O)C(=O)N2c2nnc(C)s2)cc1 (stereo not drawn)	PRMT1 inh 69 | PRMT1 inh conf 36
C=C1C(=O)[C@]23C[C@H]1CC[C@H]2[C@]1(C)[C@@H](OC(C)=O)CC[C@@](C)(C(=O)OC)[C@H]1C[C@@H]3OC(C)=O	none (no result: GSTO1 counter, PAD4 inh, RBBP9 inh)
